According to ChEMBL document CHEMBL1122782, “Bulky amine analogues of ketoprofen: potent antiinflammatory agents” (J Med Chem, 1984):

Experiments:
[1] = system: Rattus norvegicus; experiment: The mean increase in paw volume was compared between drug treated groups and placebo to calculate the percent inhibition in rats at 0.08 mmol/kg by carrageenan Edema Assay; 50-59; type: functional
[2] = system: Rattus norvegicus; experiment: Antiinflammatory efficacy is measured by the weight gain in rats during the 3 week adjuvant arthritis test at 0.278 mM/kg (57.2 mg); type: functional
Procedure, shortened: (§1)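 Male Sprague-Dawley rats (200–230 g), eight per group, received 0.1 mL of 0.6% M. butyricum in heavy mineral oil (negative controls: mineral oil) into one hind-paw plantar tissue. Daily gavage in 1% gum tragacanth or corn oil-water emulsion began on the injection day, for 21 days. Weight gain is expressed as (treated − adjuvant control)/(negative control − adjuvant control) × 100.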

[3] = species: Rattus norvegicus; experiment: Compound was evaluated for highest non-ulcerogenic dose (less than 50% ulcer incidence); type: functional; conditions: read-out: ED50
Procedure, shortened: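 Taken from the 21-day adjuvant arthritis test in male Sprague-Dawley rats dosed orally each day from the day of adjuvant injection. Small intestines and stomachs were examined for ulceration at the end. The value is the highest dose giving less than 50% ulcer incidence.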

[4] = system: Rattus norvegicus; experiment: Antiinflammatory efficacy is measured by the weight gain in rats during the 3 week adjuvant arthritis test at 0.55 mM/kg (113 mg); type: functional; procedure, shortened: as §1
[5] = system: Rattus norvegicus; experiment: The percent inhibition was calculated from the average differences in hind paw volume between the adjuvant injected controls and the adjuvant-injected medicated rats at 0.08 mmol/kg; 50-59; type: functional
[6] = system: Rattus norvegicus; experiment: The mean increase in paw volume was compared between drug treated groups and placebo to calculate the percent inhibition in rats at 0.02 mmol/kg by carrageenan Edema Assay; 0-19; type: functional
[7] = system: Rattus norvegicus; experiment: Ulcerogenicity was measured in intestine during the 3 week adjuvant arthritis test, no of animals with ulcers out of 4 animals tested at 0.02 mM/kg (8.07 mg) was reported; type: functional
Procedure, shortened: (§2)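 In the 21-day adjuvant arthritis model, male Sprague-Dawley rats (200–230 g) received an M. butyricum mineral-oil suspension into one hind paw. They were dosed daily by gavage from the day of injection. At the end of the study the rats were killed, and the small intestines were examined for ulcers. Results are given as the number of ulcerated animals over the number tested.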

[8] = system: Rattus norvegicus; experiment: The mean increase in paw volume was compared between drug treated groups and placebo to calculate the percent inhibition in rats at 0.02 mmol/kg by carrageenan Edema Assay; 30-39; type: functional; conditions: Rattus norvegicus
[9] = system: Rattus norvegicus; experiment: Ulcerogenicity was measured in stomach during the 3 week adjuvant arthritis test, no of animals with ulcers out of 15 animals tested at 0.08 mM/kg (32.3 mg) was reported; type: functional
Procedure, shortened: (§3)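 Male Sprague-Dawley rats (200–230 g) were injected in the plantar tissue of one hind paw with 0.1 mL of 0.6% M. butyricum suspension in heavy mineral oil. Daily oral gavage began on the day of adjuvant injection and ran for the 21 days, with drug suspended in 1% gum tragacanth or a corn oil-water emulsion. At the end the rats were sacrificed and the small intestine and stomach were examined for ulcers. Results are given as animals with ulcers/animals tested.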

[10] = system: Rattus norvegicus; experiment: Antiinflammatory efficacy is measured by the weight gain in rats during the 3 week adjuvant arthritis test at 0.02 mM/kg (8.07 mg); type: functional
Procedure, shortened: (§4)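 Rats were adjuvant-injected (M. butyricum in mineral oil, one hind paw) or given a mineral-oil placebo. They were dosed by gavage daily for 21 days from the injection day, with vehicle only for both control groups, then weighed at the end. Weight gain % = (treated − adjuvant control)/(negative control − adjuvant control) × 100.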

[11] = system: Rattus norvegicus; experiment: Antiinflammatory efficacy is measured by the percent inhibition of paw volume during the 3 week adjuvant arthritis test at 0.02 mM/kg (8.07 mg); type: functional
Procedure, shortened: (§5)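 Male Sprague-Dawley rats (200–230 g) were used in groups of eight. Each received 0.1 mL of 0.6% M. butyricum in heavy mineral oil into the plantar tissue of one hind paw. Daily oral gavage in 1% gum tragacanth or corn oil-water emulsion began on the injection day and ran 21 days. Total hind paw volume was measured by mercury displacement, and inhibition was taken versus vehicle-treated adjuvant controls.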

[12] = system: Rattus norvegicus; experiment: Antiinflammatory efficacy is measured by the percent inhibition of paw volume during the 3 week adjuvant arthritis test at 0.08 mM/kg (32.3 mg); type: functional; procedure, shortened: as §5
[13] = system: Rattus norvegicus; experiment: Ulcerogenicity was measured in intestine during the 3 week adjuvant arthritis test, no of animals with ulcers out of tested animals at 0.16 mM/kg (64.6 mg) was reported; Toxic; type: functional, organism-based; procedure, shortened: as §3
[14] = system: Rattus norvegicus; experiment: Ulcerogenicity was measured in stomach during the 3 week adjuvant arthritis test, no of animals with ulcers out of 4 animals tested at 0.02 mM/kg (8.07 mg) was reported; type: functional; procedure, shortened: as §3
[15] = system: Rattus norvegicus; experiment: Potency relative to phenylbutazone at 0.005 mM/kg; type: functional
[16] = species: Rattus norvegicus; experiment: Effective Dose 50 is the amount of material required to produce effect in 50% of an animal population; type: functional
[17] = species: Mus musculus; experiment: Effective Dose 50 is the amount of material required to elicit analgesic effect in 50% of an animal population
[18] = system: Rattus norvegicus; experiment: Antiinflammatory efficacy is measured by the weight gain in rats during the 3 week adjuvant arthritis test at 0.005 mM/kg (2.02 mg); type: functional; procedure, shortened: as §4
[19] = system: Rattus norvegicus; experiment: Antiinflammatory efficacy is measured by the weight gain in rats during the 3 week adjuvant arthritis test at 0.08 mM/kg (32.3 mg); type: functional; procedure, shortened: as §4
[20] = system: Rattus norvegicus; experiment: Antiinflammatory efficacy is measured by the percent inhibition of paw volume during the 3 week adjuvant arthritis test at 0.005 mM/kg (2.02 mg); type: functional; procedure, shortened: as §5
[21] = system: Rattus norvegicus; experiment: Ulcerogenicity was measured in intestine during the 3 week adjuvant arthritis test, no of animals with ulcers out of 15 animals tested at 0.08 mM/kg (32.3 mg) was reported; type: functional; procedure, shortened: as §2
[22] = system: Rattus norvegicus; experiment: The percent inhibition was calculated from the average differences in hind paw volume between the adjuvant injected controls and the adjuvant-injected medicated rats at 0.08 mmol/kg; 80-89; type: functional

Molecule `CC(CN1C(C)CCCC1C)c1cccc(C(=O)c2ccccc2)c1` (configuration not stated) has an inhibition in vivo at 80 µmol/kg [1] of 50%.
For `CC(C)Cc1ccc(C(C)C(=O)O)cc1` (configuration not stated) [IBUPROFEN], the Weight gain [2] was 1%, the highest non-ulcerogenic dose [3] was 210 µmol/kg and the Weight gain [4] was 18%.
With `CC1CCCC(C)N1CCc1cccc(C(O)c2ccccc2)c1` (configuration not stated) the inhibition in vivo at 80 µmol/kg [5] was 50% and the inhibition in vivo at 20 µmol/kg [6] was 0%.
Work on `CC(CN1CCCCC1CC1CCCCC1)c1cccc(C(=O)c2ccccc2)c1` (configuration not stated) yielded a Ulcerogenic index [7] of 1, an inhibition in vivo at 20 µmol/kg [8] of 30% and a Ulcerogenic index [9] of 1. It also gave a Weight gain [10] of 55%, an Inhibition [11] of 79% and an Inhibition [12] of 90%. The Ulcerogenic index [13] was “Toxic”, the Ulcerogenic index [14] was 0 and the Relative potency [15] was 8.7%. It also gave an ED50 [16] of 3 µmol/kg, an ED50 [17] of 55 mg/kg and a Weight gain [18] of 27%. For the same molecule, the Weight gain [19] was 82%, the Inhibition [20] was 56% and the Ulcerogenic index [21] was 4. It also gave an inhibition in vivo at 80 µmol/kg [22] of 80%.
